Entries after “also recorded” stand apart in the source; their conditions may differ. Where a SMILES comes first, the peptide text is derived from it. Where no end group is shown, it is not given here. The star is where a group is joined. X2 = C[N+](C)(C)[C@@H](CO)C(=O)*; X1 = C[N+]1(C)CCC[C@H]1C(=O)*
Tests used:
recombinant human NRMT = molecular target: T1, recombinant human NRMT (Homo sapiens, UniProt Q9BV86); assay: Isothermal titration calorimetry; type: binding; settings: 25°C, pH 8.0; for binding to recombinant human NRMT (in words): 10 residue RCC1 N-terminal peptides
T1 sequence (Q9BV86 1-223): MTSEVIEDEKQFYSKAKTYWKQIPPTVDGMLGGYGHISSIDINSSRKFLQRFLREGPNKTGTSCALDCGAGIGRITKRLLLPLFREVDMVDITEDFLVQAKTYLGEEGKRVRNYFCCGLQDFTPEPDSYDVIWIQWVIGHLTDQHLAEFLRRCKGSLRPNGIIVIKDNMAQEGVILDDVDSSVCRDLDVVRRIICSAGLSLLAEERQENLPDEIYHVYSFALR
Outline: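 Recombinant NRMT was dialyzed overnight at 4°C against 50 mM Tris, 50 mM potassium acetate, pH 8.0. Ten-residue RCC1 N-terminal peptides, unmodified or N-methylated, were dissolved in the same buffer. At 25°C, 100 µM enzyme was titrated with 800–1000 µM peptide, and binding curves were fitted.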

[1] = test system: recombinant NRMT (SPK-RCC1 substrate); assay: In vitro product inhibition assay, SPK-RCC1 substrate; type: biochemical; settings: increasing concentrations of product peptide; n=2
Outline: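 Recombinant NRMT methylated RCC1 protein substrates bearing SPK or PPK N-termini in vitro. Increasing concentrations of N-trimethylated SPK or N-dimethylated PPK RCC1 product peptides were present. The read-out was N-terminal methylation of the substrate protein, normalized to the lowest product-peptide condition.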

N-terminus of protein = settings: yeast and mammals; ref [24],[25]; cited from earlier work
[2] = test system: endogenous NRMT (293LT cells); assay: Co-precipitation of endogenous NRMT with FLAG-tagged substrate proteins; type: binding; settings: C-terminally FLAG-tagged protein expressed in 293LT cells
Outline: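 C-terminally FLAG-tagged RCC1 or VRK2 expressed in 293LT cells, immunoprecipitated with anti-FLAG, and run on 10% polyacrylamide gel with Coomassie staining. On-bead material washed 3× with 100 mM ammonium bicarbonate (pH 8.0), then reduced, carbamidomethylated and digested with endoproteinase Glu-C (enzyme:protein 1:20). Peptides acidified to pH 3.5 and analysed by nano-LC-MS on C18 capillary columns.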

CC[C@H](C)[C@H](NC(=O)[C@H](CCCNC(=N)N)NC(=O)[C@H](CCCCN)NC(=O)[C@@H]1CCCN1C(=O)[C@@H]1CCC[N+]1(C)C)C(=O)N[C@@H](C)C(=O)N[C@@H](CCCCN)C(=O)N[C@@H](CCCNC(=N)N)C(=O)N[C@@H](CCCNC(=N)N)C(=O)N[C@@H](CO)C(=O)O [me2PPKRIAKRRS] (X1-PKRIAKRRS-OH; C-terminus assumed)
binding to recombinant human NRMT (in words) (recombinant human NRMT): bound to recombinant human NRMT with high affinity
concentration of efficient inhibition of N-terminal methylation of SPK-RCC1 [1]: 1.3 µM

PPQRIAKRRS
binding to recombinant human NRMT (in words) (recombinant human NRMT): very low affinity binding (in mM range, data not shown)

CC[C@H](C)[C@H](NC(=O)[C@H](CCCNC(=N)N)NC(=O)[C@H](CCCCN)NC(=O)[C@@H]1CCCN1C(=O)[C@H](CO)[N+](C)(C)C)C(=O)N[C@@H](C)C(=O)N[C@@H](CCCCN)C(=O)N[C@@H](CCCNC(=N)N)C(=O)N[C@@H](CCCNC(=N)N)C(=O)N[C@@H](CO)C(=O)O [me3SPKRIAKRRS] (X2-PKRIAKRRS-OH; C-terminus assumed)
binding to recombinant human NRMT (in words) (recombinant human NRMT): bound to recombinant human NRMT with high affinity
concentration of efficient inhibition of N-terminal methylation of SPK-RCC1 [1]: 1.3 µM

SPQRIAKRRS
binding to recombinant human NRMT (in words) (recombinant human NRMT): very low affinity binding (in mM range, data not shown)

PWP1: protein with MNR-N-terminus
N-terminal acetylation reported (in words) (N-terminus of protein): reported to be N-terminally acetylated

VRK2-FLAG: FLAG-tagged VRK2, possesses a P-P-K motif
capture / co-precipitation of endogenous NRMT (in words) [2]: efficiently captured endogenous NRMT
capture / co-precipitation of endogenous NRMT (in words) ([2]; listed as VRK2): captured more NRMT than the RCC1; also recorded: NRMT is co-precipitated

PPKRIAKRRS [PPKRIAKRRS]
Kd (recombinant human NRMT; Kd, bi-phasic titration curve, second phase): 136 nM

— PMC3447998 (Biochemistry, 2012)
